From ChEMBL document CHEMBL4396879, “Conjugation of Short Peptides to Dibenzodiazepinone-Type Muscarinic Acetylcholine Receptor Ligands Determines M2R Selectivity” (J Med Chem, 2019)

Columns and labels:
[1] = molecular target: Muscarinic acetylcholine receptor M2 and M5 (Homo sapiens) (UniProt P08172+P08912); experiment: Selectivity ratio of Ki for human muscarinic M5 receptor expressed in CHO-K9 cells to Ki for human muscarinic M2 receptor expressed in CHO-K9 cells; format: cell-based
Outline: (§1)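 Ratio of mean Ki values. Each Ki came from an individual [3H]NMS competition experiment at the given CHO-hMxR subtype, converting IC50 to Ki by Cheng-Prusoff before averaging.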

[2] = molecular target: T1, Muscarinic acetylcholine receptor M2 (Homo sapiens, UniProt P08172); experiment: Competitive displacement of [3H]-NMS from human muscarinic M2 receptor expressed in CHO-K9 cells using 2 nM [3H]-NMS after 3 hrs by microbeta2 scintillation counting method; format: cell-based
T1 sequence (P08172 whole entry): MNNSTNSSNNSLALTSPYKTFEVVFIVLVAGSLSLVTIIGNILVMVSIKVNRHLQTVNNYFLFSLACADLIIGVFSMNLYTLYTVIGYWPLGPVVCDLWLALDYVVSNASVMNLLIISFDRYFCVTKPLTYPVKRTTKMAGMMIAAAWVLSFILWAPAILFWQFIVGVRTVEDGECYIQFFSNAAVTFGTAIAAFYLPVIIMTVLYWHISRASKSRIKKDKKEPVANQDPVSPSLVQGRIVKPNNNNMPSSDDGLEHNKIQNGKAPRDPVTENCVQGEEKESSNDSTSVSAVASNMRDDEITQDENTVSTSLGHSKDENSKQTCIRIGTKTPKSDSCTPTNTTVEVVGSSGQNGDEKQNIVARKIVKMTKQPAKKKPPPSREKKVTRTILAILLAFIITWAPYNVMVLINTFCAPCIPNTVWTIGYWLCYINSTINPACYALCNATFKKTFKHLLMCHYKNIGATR
Outline: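 Intact CHO-hM2R cells incubated at 22 °C with a high [3H]NMS concentration (2 nM). […] Curves were fitted by four-parameter logistic fits. Mean ± SEM from ≥4 experiments in triplicate.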

[3] = molecular target: T2, Muscarinic acetylcholine receptor M4 (Homo sapiens, UniProt P08173); experiment: Displacement of [3H]-NMS from human muscarinic M4 receptor expressed in CHO-K9 cells after 3 hrs by microbeta2 scintillation counting method; format: cell-based
T2 sequence (P08173 whole entry): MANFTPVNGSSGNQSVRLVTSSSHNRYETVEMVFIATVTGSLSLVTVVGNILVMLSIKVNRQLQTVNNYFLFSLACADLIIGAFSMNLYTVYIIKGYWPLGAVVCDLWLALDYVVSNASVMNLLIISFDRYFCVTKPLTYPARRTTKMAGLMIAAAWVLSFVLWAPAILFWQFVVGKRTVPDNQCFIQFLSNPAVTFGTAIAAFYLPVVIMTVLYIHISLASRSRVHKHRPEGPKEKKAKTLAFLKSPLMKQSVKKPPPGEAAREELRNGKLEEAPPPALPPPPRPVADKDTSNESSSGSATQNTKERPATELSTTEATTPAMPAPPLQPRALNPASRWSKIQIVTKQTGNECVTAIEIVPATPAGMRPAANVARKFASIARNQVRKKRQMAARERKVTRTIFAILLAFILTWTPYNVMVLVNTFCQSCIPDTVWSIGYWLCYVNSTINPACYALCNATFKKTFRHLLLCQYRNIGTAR
Outline: (§2)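 [3H]NMS competition binding on intact CHO-hMxR cells in L15 medium with 1% BSA, 3 h at 22 ± 1 °C with gentle shaking. [3H]NMS was 0.2 nM (M1, M2, M3), 0.1 nM (M4) or 0.3 nM (M5). […] Cells were lysed in urea/acetic acid/Triton and counted by liquid scintillation. Ki from Cheng-Prusoff. Triplicates, ≥3 experiments.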

[4] = molecular target: T1, Muscarinic acetylcholine receptor M2; experiment: Displacement of [3H]-NMS from human muscarinic M2 receptor expressed in CHO-K9 cells after 3 hrs by microbeta2 scintillation counting method; format: cell-based; outline: as §2
[5] = molecular target: T3, Muscarinic acetylcholine receptor M2 (Homo sapiens) (UniProt P08172); experiment: (§3) Antagonist activity at human muscarinic M2 receptor expressed in HEK293 cells co-expressing HA-Galphaq/i5 assessed as inhibition of carbachol-induced IP1 accumulation pre-incubated for 30 mins followed by carbachol addition and measured after 1 hr by HTRF assay; format: functional, cell-based
T3 sequence (whole entry): T1 sequence (P08172 whole entry)
Outline: (§4)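 HEK-293 cells transiently cotransfected (receptor plus HA-tagged Gαqi5), detached after 1 day and seeded at 10,000 cells/well for 24 h at 37 °C. Duplicates.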

[6] = molecular target: T1, Muscarinic acetylcholine receptor M2; experiment: as §3; format: functional, cell-based; outline: as §4
[7] = molecular target: Muscarinic acetylcholine receptor M2 and M4 (Homo sapiens) (UniProt P08173+P08172); experiment: Selectivity ratio of Ki for human muscarinic M4 receptor expressed in CHO-K9 cells to Ki for human muscarinic M2 receptor expressed in CHO-K9 cells; format: cell-based; outline: as §1

Sequence of Muscarinic acetylcholine receptor M2 and M5 (Homo sapiens) (P08912 whole entry, looked up, one chain of several): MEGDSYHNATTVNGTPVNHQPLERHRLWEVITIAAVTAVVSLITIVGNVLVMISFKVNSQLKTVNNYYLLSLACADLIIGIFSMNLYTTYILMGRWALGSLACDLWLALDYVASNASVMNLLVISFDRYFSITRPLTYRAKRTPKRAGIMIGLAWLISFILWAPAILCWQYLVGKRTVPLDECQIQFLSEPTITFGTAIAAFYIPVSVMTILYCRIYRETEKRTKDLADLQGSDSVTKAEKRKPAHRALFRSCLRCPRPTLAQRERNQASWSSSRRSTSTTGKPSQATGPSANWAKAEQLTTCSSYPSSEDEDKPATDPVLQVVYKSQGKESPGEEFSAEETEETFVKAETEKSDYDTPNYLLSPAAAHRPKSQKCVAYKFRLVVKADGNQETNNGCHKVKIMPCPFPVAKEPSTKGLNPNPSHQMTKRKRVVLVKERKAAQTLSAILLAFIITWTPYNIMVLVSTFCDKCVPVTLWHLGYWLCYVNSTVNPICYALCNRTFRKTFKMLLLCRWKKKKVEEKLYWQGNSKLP

Ratio Ki [1]	IC50 [2] [nM]	Ki [2] [nM]	Ki [3] [nM]	Ki [4] [nM]	inhibition [5]	IC50 [6] [nM]	Ratio Ki [7]	Compound
400	41.7	2.04	61.7	1.07	Dose-dependent effect	93.3	60	CC(=O)N[C@@H](CCCCN)C(=O)N[C@@H](CCCNC(=N)N)C(=O)NCCCCC1CCN(CC(=O)N2c3ccccc3NC(=O)c3ccccc32)CC1
4900	1.78	0.0794	2.09	0.0631	Dose-dependent effect	10.5	40	CC(=O)N[C@@H](CCCCN)C(=O)N[C@@H](C)C(=O)N[C@@H](CCCNC(=N)N)C(=O)NCCN1CCN(CCCCC2CCN(CC(=O)N3c4ccccc4NC(=O)c4ccccc43)CC2)CC1
